Screening data (PubChem)
OX1R antag-1: antagonists of human orexin 1 receptor (OX1R). OX1R-expressing cells, FRET antagonist read-out. 330,000 compounds, 1.8% hits. Orexin/Hypocretin receptor type 1 (Homo sapiens), O43613. inhibition, % at 6.6 µM. AID 485270, 2010; in the data active means inhibition mostly above about 38%, no sharp cut-off; inactive means mostly below about 40%;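 further: 0% = agonist challenge alone and 100% = reference antagonist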
Target sequence (O43613 whole entry, looked up): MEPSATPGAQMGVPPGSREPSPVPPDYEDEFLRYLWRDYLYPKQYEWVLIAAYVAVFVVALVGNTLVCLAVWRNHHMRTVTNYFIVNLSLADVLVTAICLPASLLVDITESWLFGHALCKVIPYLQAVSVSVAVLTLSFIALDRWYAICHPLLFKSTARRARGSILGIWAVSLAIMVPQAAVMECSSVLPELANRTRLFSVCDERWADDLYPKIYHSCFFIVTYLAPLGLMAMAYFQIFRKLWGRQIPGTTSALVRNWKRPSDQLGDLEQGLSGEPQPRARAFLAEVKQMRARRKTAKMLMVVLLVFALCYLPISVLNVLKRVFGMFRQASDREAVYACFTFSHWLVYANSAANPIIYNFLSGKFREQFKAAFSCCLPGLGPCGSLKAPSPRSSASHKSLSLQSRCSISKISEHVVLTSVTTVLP
CHO parental Ca: ATP-evoked calcium signal inhibitors, parental CHO, primary screen, counter-screen for OX1R antagonist project, cell-based, fluorescence, Fluo-8 calcium dye; parental CHO-K1, ATP-induced calcium, Fluo-8 fluorescence; inhibition, % at 5.6 µM; 330,000 compounds, 0.63% hits;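 active means inhibition above that plate's mean sample inhibition plus 3 SD, cut at about 26% in these data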;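 further: 0% = ATP-challenged DMSO wells and 100% = DMSO wells without ATP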
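Assay system: untransfected parental CHO cell line. Also added: ATP agonist challenge. Dosing: one dose, 5.6 µM nominal. Measured by: Fluo-8 fluorescence. Read-out: % inhibition. Benchmarks: ATP wells versus no-ATP DMSO wells. Repeats: no replicates.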
CHO-K1 Ca ag: counter-screen for M1 agonists: effect in parental CHO-K1 cells; Fluo-8 calcium fluorescence; scaled to maximal ATP response, vehicle zero; activation, % at 3 µM; 360,000 compounds, 0.48% hits; in the data active means activation above about 15%;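 further: untransfected CHO-K1 host cells lacking M1 receptor as counterscreen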
CHO-K1 Ca antag: counter-screen for M1 antagonists: effect in parental CHO-K1 cells; AID 602250; ATP-induced calcium, Fluo-8 fluorescence; inhibition, % at 3 µM; 360,000 compounds, 0.6% hits;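 active means inhibition above a per-plate cutoff, the plate's mean sample inhibition plus 3 SD, cut at about 24% in these data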;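 further: 0% = DMSO plus EC80 ATP and 100% = DMSO alone without ATP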
OX1R antag-2: OX1R (HCRTR1) antagonists, primary screen, fluorescence, CHO/OX1R cells, Fluo-8 calcium, orexin A | Fluo-8 calcium fluorescence | inhibition, % at 5 µM | 330,000 compounds, 0.43% hits | AID 434989, 2010;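 active means inhibition above its plate's threshold, mean inhibition of all tested compounds on the plate plus 3 SD, cut at about 37% in these data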;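 further: 0% = orexin A challenge wells and 100% = SB-334867-A antagonist wells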
M1 PAM parental: nonselective calcium activators in parental CHO-K1 cells, primary screen, counter-screen for M1 PAM project, cell-based, Fluo-8 calcium fluorescence, full deck, 1536-well; ATP EC20; 0% at ATP EC20, 100% at ATP max; activation, % at 3 µM; 360,000 compounds, 0.02% hits;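 active means activation above the run cutoff, the mean activation of all test compounds plus 3 SD, cut at about 40% in these data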;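 further: peak over basal fluorescence ratio in a 140 s read after ATP addition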
Numbers without * were called inactive; . = no result shown. In the library only some 2.9% were active in any assay of this set; here they are far more common.

SMILES	OX1R antag-1	CHO parental Ca	CHO-K1 Ca ag	CHO-K1 Ca antag	OX1R antag-2	M1 PAM parental
CCOc1ccc(S(=O)(=O)N2CCN(C(=O)c3cc(C4CC4)nn3-c3ccccc3)CC2)cc1	.	.	0.1	65.7*	.	8.9
Cc1ccc(OCC(=O)c2cc(C)n(Cc3cccs3)c2C)c([N+](=O)[O-])n1	48.9	25.1	7.0	28.3*	21.2	-11.4
Cc1ccc(-n2c(C)cc(C(=O)CSc3nncs3)c2C)cc1	56.6*	23.7	6.6	6.3	92.3*	-2.3
Nc1ncc(Br)cc1S(=O)(=O)Nc1cc(C(F)(F)F)cc(C(F)(F)F)c1	84.9*	25.1	14.8	19.8	24.6	0.2
O=C(OCCN1C(=O)c2cccc3c(N4CCOCC4)ccc(c23)C1=O)c1ccccc1Cl	68.6*	90.7*	17.9*	23.3	82.2*	-6.7
CN(c1ccccc1)S(=O)(=O)c1cccc(NC(=O)c2ccncc2)c1	3.9	11.4	15.2*	4.0	-2.4	-1.4
COc1ccc(N(Cc2ccccc2)S(=O)(=O)c2cc(C(=O)O)ccc2Cl)cc1	23.2	-9.3	0.3	-13.8	-1.8	10.2
CCOC(=O)C1=C(COC(=O)c2ccc([N+](=O)[O-])o2)NC(=O)NC1C (centres undefined)	29.9*	-5.2	0.8	-5.1	-15.7	-17.2
COc1ccc(/C=N/NC(=O)c2cc3c(ccc4ccccc43)o2)c(OC)c1	.	.	3.2	3.2	.	2.7
COc1ccc(-c2ccc3c(c2)S(=O)(=O)c2cccc(C(=O)NC[C@@H]4CCCO4)c2C3=O)cc1OC	37.4*	-13.3	5.9	-6.8	8.5	6.8
COC(=O)[C@]12CCCCC=C1N(Cc1ccc(Cl)cc1Cl)C(=O)[C@H](CC(=O)N1CCOCC1)C2	.	.	2.6	-4.2	.	0.2
C=CCN1C(=O)c2ccc(C(=O)OCC(=O)N3CCN(c4ccccc4)CC3)cc2C1=O	17.2	-17.0	0.3	7.1	-16.8	-5.9
Cc1cccc(N(CC(=O)N2CCCCCC2)S(C)(=O)=O)c1	-8.0	-2.9	0.5	3.2	-11.2	10.1
CC(c1ccccc1)n1cnc2ccccc2c1=O (centres undefined)	4.7	-5.4	1.8	-15.3	-14.6	22.2
CC(=O)NC(CC(=O)OCC(=O)N1CCc2ccccc21)c1ccccc1 (centres undefined)	-1.6	-7.4	-0.3	-11.6	-21.1	5.6
O=C(Cn1cnc2ccccc2c1=O)c1ccc(OC(F)F)cc1	10.9	-12.6	0.9	-12.9	-22.9	15.2
COc1cc(NC(=O)C2CCCN(S(=O)(=O)c3cccc4nsnc34)C2)cc(OC)c1 (centres undefined)	48.5*	-5.1	1.2	-5.4	-8.7	-0.2
COc1ccc(CN2C(=O)C(CC(=O)NC3CCCC3)CC(C(=O)N3CCOCC3)=C2C)cc1 (centres undefined)	.	.	-0.2	23.8*	.	-5.2
C=CCN1C(=O)c2ccc(C(=O)OCC(=O)N(CC)C3CCS(=O)(=O)C3)cc2C1=O (centres undefined)	41.7*	-7.6	0.2	13.1	-5.1	-14.7
COc1ccc(C(CCNCc2ccc(N(C)C)cc2)c2ccccc2)cc1 (centres undefined)	-2.9	-4.5	22.5*	3.0	-36.2	-9.0
COc1ccc(CCC(=O)Nc2c(-c3ccc(N(C)C)cc3)[nH][nH]c2=O)cc1	.	.	1.1	-14.4	.	15.0
O=c1oc2c3c(nn2c2ccccc12)CCCC3	67.3*	-8.7	0.3	-7.3	31.0	0.0
Cc1ccc([C@@H]2CC=C(C(=O)O)[C@H](c3ccccc3)N2S(=O)(=O)c2ccccc2C)cc1	54.5*	-15.0	0.3	-16.8	33.2	26.9
CN(C)CCNc1ncnc2oc(-c3ccccc3)c(-c3ccccc3)c12	.	.	15.9*	7.6	.	9.1
Cc1cccc2cc(C#N)c(NCCNS(=O)(=O)c3ccccc3)nc12	58.0*	-16.4	1.0	-8.3	17.6	15.1
COC(=O)c1cc(C(=O)Nc2cccc(C)n2)cc([N+](=O)[O-])c1	38.6	-4.2	0.3	-3.6	-35.3	10.4
